Screening data deposited in PubChem BioAssay by Broad Institute.
IDH1 R132H inh = IDH1 R132H (human) inhibition | O75874 | hit rate 0.18% among 70,000 | inhibition, % at 10 µM | IDH1 R132H reductase, diaphorase/resazurin fluorescence, 60 min; in the data active = inhibition above about 34%; inconclusive = no clear call, values can overlap the other calls; inactive = below about 11%;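 note: 0% = DMSO and 100% = no enzyme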
T cruzi growth-1 = inhibitors of T. cruzi proliferation | hit rate 5.9% among 77,000 | T. cruzi beta-gal in NIH3T3, GalScreen luminescence, 90 h | AID 624255 | inhibition, % at 8.34 µM;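 active = mean inhibition above about 93%, with at least 55% of replicates each passing it, limit read from the data, passing the limit was not always enough; inconclusive = only one of those two conditions holds; inactive = neither condition holds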
KDM4C inh = inhibitors of human demethylase GASC-1 KDM4C; Q9H3R0; GST-KDM4C 2-372, H3K9me3 peptide, LANCE TR-FRET; inhibition, % at 12.5 µM; hit rate 0.15% among 96,000;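 active = mean replicate inhibition above about 25%, with at least 55% of replicates also reaching it, limit read from the data, passing the limit was not always enough; inconclusive = only one of those two conditions met; inactive = neither condition met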
Target sequence (Q9H3R0 2-372 limits assumed): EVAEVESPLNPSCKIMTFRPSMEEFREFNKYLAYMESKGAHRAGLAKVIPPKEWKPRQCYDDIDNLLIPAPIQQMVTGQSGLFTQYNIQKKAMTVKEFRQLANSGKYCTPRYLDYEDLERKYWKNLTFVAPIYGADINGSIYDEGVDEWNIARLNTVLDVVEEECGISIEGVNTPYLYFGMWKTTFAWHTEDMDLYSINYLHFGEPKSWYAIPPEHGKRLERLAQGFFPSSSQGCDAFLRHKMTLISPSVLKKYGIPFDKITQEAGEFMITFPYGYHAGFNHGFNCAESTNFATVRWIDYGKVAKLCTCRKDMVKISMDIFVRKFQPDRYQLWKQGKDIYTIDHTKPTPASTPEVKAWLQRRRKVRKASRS
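material = GST-tagged GASC-1 (JMJD2C) catalytic fragment, aa 2-372 | amount = enzyme final amount 10 nM | medium = HEPES buffer, pH 7.5, plus ascorbate | also added = H3K9me3 peptide substrate, Fe(II), 2-oxoglutarate | dosing = single dose | times = 30 min demethylation and 1 h detection at room temperature | detection = LANCE TR-FRET | read-out basis = Fall in 671/618 emission ratio as inhibition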
T cruzi growth-2 = blocks T. cruzi growth in NIH3T3 host cells. shares compounds with T cruzi growth-1. T. cruzi beta-gal in NIH3T3, GalScreen luminescence, 90 h. inhibition, % at 8.35 µM. hit rate 72% among 5,600;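 active = mean replicate inhibition above about 95% and at least 55% of replicates individually reaching it, limit read from the data; inconclusive = only one of the two criteria is met; inactive = neither criterion is met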
T cruzi growth-3 = inhibitors of T. cruzi proliferation | shares compounds with T cruzi growth-1 | T. cruzi beta-gal in NIH3T3, GalScreen luminescence, 90 h | inhibition, % at 2.09 µM | hit rate 21% among 5,600 | AID 651740;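 active = mean inhibition above about 95%, with at least 55% of replicates also reaching it, limit read from the data; inconclusive = meets just one of the two conditions; inactive = meets neither condition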;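 note: plate controls were neutral control median for no effect and positive control median for full effect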
3T3 cytotox = kills mouse NIH/3T3 fibroblasts; shares compounds with T cruzi growth-1; NIH/3T3 viability, CellTiter-Glo ATP luminescence, 90 h; cytotoxicity (signal decrease), % at 8.35 µM; hit rate 14% among 5,600;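 active = mean signal decrease across replicates above about 35% based on untreated-well scatter, with enough replicates individually passing, limit read from the data; inconclusive = no rule stated though some were filed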;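 note: 0% = median of neutral control wells and 100% = median of positive control wells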
3T3 cytotox 2 = cytotoxicity in mouse NIH/3T3 fibroblasts; NIH/3T3 viability, CellTiter-Glo ATP luminescence, 90 h; shares compounds with T cruzi growth-1; AID 651744; inhibition, % at 24.9 µM; hit rate 56% among 5,600;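 active = mean loss of cell viability signal at or above a set limit, and enough replicates individually reaching it; inconclusive = meets only the mean limit or only the replicate share; inactive = meets neither condition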;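 note: 0% = median of neutral control wells and 100% = median of positive control wells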
Active calls of the source: *; ? = inconclusive; . = no result shown. Many of the other results were omitted from the sample, so hits are more common in it than they were.

SMILES	IDH1 R132H inh	T cruzi growth-1	KDM4C inh	others
Cc1ccc(C2=CC(c3ccccc3)SC(N)=N2)cc1 (stereo unspecified)	1	.	.
COc1ccc(S(=O)(=O)N(C)C[C@@H]2OCCCC[C@H](C)Oc3ccc(NC(=O)Nc4ccccc4)cc3C(=O)N([C@H](C)CO)C[C@@H]2C)cc1	-2	110*	-3	T cruzi growth-2=106*;T cruzi growth-3=68;3T3 cytotox=7;3T3 cytotox 2=23
COc1ccc2oc(-c3cccc(NC(=O)COc4ccc(Cl)cc4)c3)nc2c1	0	.	.
CC(C(=O)Nc1ccc(I)cc1)N(c1ccc(Cl)cc1)S(C)(=O)=O (stereo unspecified)	0	.	.
COc1ccc(C#Cc2ccc([C@H]3[C@H]4CN(C(=O)Nc5cccc(F)c5)CCCCN4[C@H]3CO)cc2)cc1	.	113*	-2	T cruzi growth-2=104*;T cruzi growth-3=85;3T3 cytotox=1;3T3 cytotox 2=15
C[C@@H]1CCCCO[C@H](CN(C)Cc2ccc(C(F)(F)F)cc2)[C@H](C)CN([C@H](C)CO)C(=O)c2cc(NC(=O)c3ccncc3)ccc2O1	.	109*	-1	T cruzi growth-2=106*;T cruzi growth-3=50;3T3 cytotox=19;3T3 cytotox 2=73*
Cc1noc(C)c1S(=O)(=O)Nc1ccc2c(c1)C(=O)N([C@H](C)CO)C[C@H](C)[C@H](CN(C)Cc1ccc(C(=O)O)cc1)OCCCC[C@@H](C)O2	3	19	7
N#Cc1cccc(-c2ccc3c(c2)[C@H]2[C@H](CCN2S(=O)(=O)c2ccccc2)[C@@H](CO)N3)c1	.	91	0
COc1cccc(NC(=O)N(C)C[C@@H]2Oc3cc(C#CC4(O)CCCC4)ccc3S(=O)(=O)N([C@@H](C)CO)C[C@H]2C)c1	.	.	1
COc1ccc(NC(=O)Nc2ccc3c(c2)C(=O)N([C@H](C)CO)C[C@H](C)[C@@H](CN(C)S(=O)(=O)c2ccc(Cl)cc2)OCCCC[C@H](C)O3)cc1	-2	115*	0	T cruzi growth-2=104*;T cruzi growth-3=86;3T3 cytotox=-5;3T3 cytotox 2=2
O=C(Cc1ccc(O)cc1)OC1[C@@H](O)[C@@H](O)C(OC(=O)Cc2ccc(O)cc2)[C@H](O)[C@@H]1O (stereo partly specified)	0	.	.
COc1ccc(NC(=O)CN(c2ccccc2Cl)S(C)(=O)=O)c(OC)c1	0	.	.
C[C@@H]1CN([C@@H](C)CO)S(=O)(=O)c2ccc(C#Cc3ccccc3)cc2O[C@@H]1CN(C)C(=O)c1ccccn1	.	-14	.
C[C@H](CO)N1C[C@H](C)[C@H](CN(C)S(=O)(=O)c2ccc(F)cc2)Oc2ncc(C#Cc3ccc(F)cc3)cc2C1=O	1	113*	-2	T cruzi growth-2=108*;T cruzi growth-3=48;3T3 cytotox=34;3T3 cytotox 2=36*
Cc1noc(C)c1NC(=O)Nc1ccc2c(c1)C(=O)N([C@H](C)CO)C[C@H](C)[C@@H](CN(C)C(=O)Nc1ccc(C(F)(F)F)cc1)OCCCC[C@@H](C)O2	.	22	-1
c1ccc(-c2noc(COc3cccc4ccccc34)n2)nc1	0	.	.
C[C@@H]1CCCCO[C@@H](CN(C)S(=O)(=O)c2ccc(Cl)cc2)[C@H](C)CN([C@@H](C)CO)C(=O)c2cc(NC(=O)Nc3ccc4c(c3)OCO4)ccc2O1	2	103*	0	T cruzi growth-2=110*;T cruzi growth-3=80;3T3 cytotox=-2;3T3 cytotox 2=-11
N#C[C@@H]1[C@@H](c2ccc(C#CC3CCCCC3)cc2)[C@H](CO)N1S(=O)(=O)c1ccccc1	.	79	-3
O=C(O)CNS(=O)(=O)c1ccc(Cl)c(Cl)c1	0	.	.
COCC(=O)N(C)C[C@@H]1Oc2ncc(-c3ccc(F)cc3)cc2C(=O)N([C@H](C)CO)C[C@@H]1C	-1	7	-1
Cc1ccc(S(=O)(=O)N(C)C[C@H]2OCCCC[C@H](C)Oc3ccc(NC(=O)Nc4ccc5c(c4)OCO5)cc3C(=O)N([C@H](C)CO)C[C@@H]2C)cc1	.	.	-1
COc1ccc(C#Cc2ccc([C@H]3[C@H](CO)N4CCCCN(C(=O)Nc5cccc(F)c5)C[C@@H]34)cc2)cc1	.	72	.
C[C@@H]1CCCCO[C@@H](CN(C)C(=O)Nc2ccccc2)[C@H](C)CN([C@H](C)CO)C(=O)c2cc(NC(=O)Nc3ccc(C(F)(F)F)cc3)ccc2O1	.	.	1
COc1ccc(CN(C)C[C@H]2Oc3c(NC(=O)c4ccc(-c5nccs5)cc4)cccc3C(=O)N([C@@H](C)CO)C[C@H]2C)cc1	-8	.	-1
CC(C)NC(=O)N(C)C[C@@H]1Oc2cc(-c3ccncc3)ccc2S(=O)(=O)N([C@H](C)CO)C[C@@H]1C	3	?	13	T cruzi growth-2=57;T cruzi growth-3=20;3T3 cytotox=3;3T3 cytotox 2=10
SMILES	IDH1 R132H inh	T cruzi growth-1	KDM4C inh	others
C[C@@H]1CCCCO[C@@H](CN(C)Cc2ccc(Cl)c(Cl)c2)[C@H](C)CN([C@@H](C)CO)C(=O)c2cc(N(C)C)ccc2O1	-2	.	16
COc1ccccc1-c1cnc2c(c1)C(=O)N([C@H](C)CO)C[C@@H](C)[C@H](CN(C)Cc1cccc(F)c1)O2	0	-12	1
O=S(=O)(c1ccccc1F)N1CC[C@@H]2[C@@H](CO)Nc3ccc(-c4cccc(F)c4)cc3[C@@H]21	.	29	-3
C[C@H]1CCCCO[C@@H](CN(C)Cc2ccc(C(=O)O)cc2)[C@@H](C)CN([C@@H](C)CO)C(=O)c2cc(NC(=O)C3CCCCC3)ccc2O1	1	-18	1
Cc1ccc(-c2nc3cc(NC(=O)COc4ccccc4Cl)ccc3o2)c(C)c1	0	.	.
Cc1noc(C)c1NC(=O)Nc1ccc2c(c1)C(=O)N([C@H](C)CO)C[C@H](C)[C@@H](CN(C)S(=O)(=O)c1ccc(Cl)cc1)OCCCC[C@@H](C)O2	-2	3	.
C[C@H](CO)N1C[C@H](C)[C@@H](CN(C)C)Oc2cc(C3=CCCCC3)ccc2S1(=O)=O	0	-56	1
C[C@H](CO)N1C[C@H](C)[C@@H](CN(C)C(=O)Nc2ccccc2)Oc2cc(C#C[C@@H](C)O)ccc2S1(=O)=O	.	63	.
O=C(Cc1ccncc1)N1CC[C@@H]2[C@H](CO)Nc3ccc(-c4ccccc4F)cc3[C@@H]21	.	112*	1	T cruzi growth-2=107*;T cruzi growth-3=69;3T3 cytotox=17;3T3 cytotox 2=?
CCN(CC(=O)O)S(=O)(=O)c1ccc(OC)cc1	0	.	.
O=C(CSc1nc2ccc(NC(=O)c3ccccc3)cc2s1)Nc1ccccc1C(F)(F)F	3	.	.
O=C(C[C@H]1CC[C@H]2[C@@H](COC[C@@H](O)CN2Cc2cccc(C(F)(F)F)c2)O1)NCc1ccc(Cl)cc1	.	125*	-3	T cruzi growth-2=92;T cruzi growth-3=33;3T3 cytotox=8;3T3 cytotox 2=87*
C/C=C/c1cnc2c(c1)C(=O)N([C@H](C)CO)C[C@H](C)[C@H](CN(C)C(=O)Nc1ccccc1F)O2	1	19	0
CC(C)NC(=O)N1CCCCN2[C@H](CO)[C@H](c3ccc(C#Cc4ccccc4F)cc3)[C@H]2C1	.	109*	-2	T cruzi growth-2=104*;T cruzi growth-3=107*;3T3 cytotox=31;3T3 cytotox 2=103*
C[C@@H]1CCCCO[C@@H](CN(C)S(=O)(=O)c2ccccc2)[C@H](C)CN([C@@H](C)CO)C(=O)c2cc(NC(=O)Nc3ccccc3)ccc2O1	-3	20	0
C[C@H]1CCCCO[C@@H](CN(C)C(=O)Cc2ccccc2)[C@@H](C)CN([C@@H](C)CO)C(=O)c2cc(NS(=O)(=O)c3ccccc3)ccc2O1	1	.	1
C[C@@H]1CN([C@@H](C)CO)C(=O)c2cccc(NC(=O)Nc3ccc(F)cc3)c2O[C@@H]1CN(C)Cc1ccc(Cl)c(Cl)c1	1	29	4
CCCN(C)C[C@@H]1Oc2cc(C#Cc3ccccc3)ccc2S(=O)(=O)N([C@@H](C)CO)C[C@H]1C	-2	26	4
C[C@@H]1CN([C@H](C)CO)C(=O)c2cc(NS(=O)(=O)c3cccs3)ccc2O[C@@H](C)CCCCO[C@@H]1CN(C)Cc1ccc(C(F)(F)F)cc1	.	98*	0	T cruzi growth-2=92;T cruzi growth-3=114*;3T3 cytotox=-6;3T3 cytotox 2=54*
COc1cccc(S(=O)(=O)Nc2ccc3c(c2)OC[C@H](C)N(Cc2ccccc2F)C[C@H](C)[C@@H](OC)CN(C)C3=O)c1	.	.	0
COc1ccccc1CNC(=O)C[C@H]1C[C@H]2c3cc(NC(=O)Nc4ccccc4F)ccc3O[C@H]2[C@@H](CO)O1	0	30	-1
